Assay outcomes (PubChem)
Compounds with a hit are over-represented: about 1.5% of the library has one in this group of screens.
Rin1-Abl PPI inh: inhibitors of Rin1-Abl protein binding, primary screen, biochemical, TR-FRET. 360,000 compounds, 0.4% hits. AID 588664, 2011. inhibition, % at 7.35 µM; in the data active means inhibition above about 5%, passing the limit was not always enough
Tb MetRS inh: T. brucei MetRS inhibitors, primary screen, biochemical, luminescence. purified T. brucei MetRS, ATP depletion, Kinase-Glo luminescence. inhibition, % at 11.9 µM. 360,000 compounds, 0.4% hits;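 active means inhibition above a per-plate cutoff of the control wells' mean inhibition plus 3 SD, cut at about 5.5% in these data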;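 further: 0% = DMSO wells median and 100% = median of wells with control inhibitor compound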
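assay system = parasite MetRS enzyme | timing = 15 min preincubation, 2 h reaction, all 25 °C | evaluation = percent inhibition relative to median high and low control wells | medium = HEPES buffer containing pyrophosphatase, BSA, spermine, DTT | compound = single dose, 11.9 µM final nominal, 0.9% final DMSO | detection = Kinase-Glo luminescence, ATP depletion format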
H9c2 protect: cardioprotection against H2O2-induced cell death, primary screen, uHTS, H9c2 cells, ATPLite luminescence; 360,000 compounds, 0.63% hits; H9c2 cardiomyocytes, H2O2 injury protection, 2 h; protection from H2O2 cell death, % at 20 µM;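 active means compounds giving at least 50% protection of heart cells from peroxide-induced death in the single-dose screen, raw or plate-pattern-corrected value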;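 further: 0% = DMSO wells with peroxide and 100% = DMSO wells without peroxide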
PKA-R2B act: activators of PKA-R2B holoenzyme, primary screen, biochemical, fluorescence polarization, Cy5-IP20, human. 340,000 compounds, 0.079% hits. PKA-R2B holoenzyme dissociation; R2B truncated from residue 108, S112A mutant; 0% DMSO only, 100% 113 µM cGMP. activation, % at 11.4 µM. AID 504700, 2011;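 active means activation above a cutoff set at the mean over all compounds plus 3 SD, cut at about 18% in these data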;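 further: higher means more holoenzyme dissociation and a rise in polarization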
PKA-R1A activ: activators of PKA-R1A holoenzyme, primary screen, biochemical, fluorescence polarization, Cy5-IP20, bovine R1A, mouse PKAc; cAMP-dependent protein kinase type I-alpha regulatory subunit (Bos taurus) + …; 340,000 compounds, 0.083% hits; AID 504707, 2011; activation, % at 11.4 µM; PKA-R1A dissociation; scaled: DMSO 0%, 113 µM cGMP 100%;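 active means percent activation above the mean of all tested compounds plus 3 SD, cut at about 19% in these data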;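 further: higher means more PKAc released from R1A so a rise in polarization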
R2B FP artifact: fluorescence polarization artefacts, biochemical, artefact control for PKA-R2B activator project | shares compounds with PKA-R2B act | FP artifact counterscreen | activation, % at 11.4 µM | 270 compounds, 6% hits | AID 504796, 2011; in the data active means activation above about 20%;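 further: Cy5 labelled IP20 peptide probe with compound but no PKA protein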
PKA-R2B confirm: activators of PKA-R2B holoenzyme, confirmation, biochemical, fluorescence polarization, human. shares compounds with PKA-R2B act. PKA-R2B complex, activation. activation, % at 11.4 µM. 270 compounds, 9% hits. AID 504797, 2011; in the data active means activation above about 19%
R1A FP artifact: FP signal interference without PKA proteins, confirmation, artefact control for PKA-R1A activator project, biochemical, fluorescence polarization, triplicate; shares compounds with PKA-R1A activ; Cy5-IP20 peptide alone, fluorescence polarization artifact counterscreen; activation, % at 11.4 µM; 280 compounds, 7% hits; AID 504799, 2011;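 active means mean activation over triplicate runs exceeds the adjusted cutoff derived for the parent primary screen, cut at about 19% in these data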;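 further: no PKA protein present so any polarization rise reflects compound interference; 0% = tracer peptide mix alone and 100% = mix with added PKA catalytic subunit; higher means stronger polarization artifact and likely false positive in parent screen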
PKA-R1A confirm: activators of PKA-R1A holoenzyme, confirmation, biochemical, fluorescence polarization, Cy5-IP20, triplicate | shares compounds with PKA-R1A activ | 280 compounds, 9% hits | activation, % at 11.4 µM | PKA-R1A holoenzyme dissociation;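 active means mean activation over replicate wells exceeds the adjusted hit threshold taken from the earlier primary screen, cut at about 20% in these data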;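 further: 0% = holoenzyme mix with DMSO only and 100% = cGMP-activated control wells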
Target sequence (P00514 whole entry, looked up): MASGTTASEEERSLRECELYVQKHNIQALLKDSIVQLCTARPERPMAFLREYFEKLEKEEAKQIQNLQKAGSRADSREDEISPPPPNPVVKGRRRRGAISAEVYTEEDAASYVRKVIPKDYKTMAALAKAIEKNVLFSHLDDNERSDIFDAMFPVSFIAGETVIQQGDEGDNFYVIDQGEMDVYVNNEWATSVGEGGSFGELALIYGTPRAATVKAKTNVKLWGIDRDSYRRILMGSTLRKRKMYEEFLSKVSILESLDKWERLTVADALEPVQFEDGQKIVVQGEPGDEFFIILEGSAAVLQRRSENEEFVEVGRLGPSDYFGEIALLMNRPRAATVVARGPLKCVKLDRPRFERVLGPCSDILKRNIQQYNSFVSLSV
Active calls of the source: *; / = not tested or not shown.

SMILES	Rin1-Abl PPI inh	Tb MetRS inh	H9c2 protect	PKA-R2B act	PKA-R1A activ	R2B FP artifact	PKA-R2B confirm	R1A FP artifact	PKA-R1A confirm
Cc1ccccc1NC(=O)NC1(C(=O)N2CCC(C(N)=O)CC2)CCCCC1	0	0	-2	-3	2	/	/	/	/
CCN(CC(=O)Nc1c(F)cccc1F)C(=O)Cc1ccsc1	3	-1	1	-6	-10	/	/	/	/
Nc1nc2c(nc(Br)n2[C@@H]2O[C@@H]3COP(=O)(O)O[C@H]3[C@H]2O)c(=O)[nH]1	-2	-1	2	77*	53*	0	78*	0	50*
COc1ccccc1N(CC(O)Cn1ccnc1C)S(=O)(=O)c1ccccc1 (stereo unspecified)	3	-1	0	1	4	/	/	/	/
CCN(CC(=O)Nc1ccccc1C(F)(F)F)C(=O)CCc1nc2ccccc2c(=O)[nH]1	3	-1	46	-13	0	/	/	/	/
Cc1oc2ccc(OCc3c(F)cccc3Cl)cc2c1C(=O)O	2	0	-4	27*	51*	45*	52*	45*	51*
Cc1cc(=O)n2[nH]c(NCc3c(F)cccc3Cl)nc2n1	3	0	6	72*	60*	103*	93*	103*	100*
CC1=C/C(=C(/c2cc(C)c(O)c(Br)c2)c2ccccc2S(=O)(=O)O)C=C(Br)C1=O	4	-1	-8	28*	35*	51*	46*	51*	49*
Cc1cc(C)c(C)c(S(=O)(=O)N2CCC(C(=O)NNC(=O)c3ccccc3O)CC2)c1C	-1	0	66*	46*	47*	53*	44*	53*	45*
COc1ccc(S(=O)(=O)N2CCN(C(=O)N3CCOCC3)C2C)cc1 (stereo unspecified)	-2	-1	2	-2	0	/	/	/	/
Nc1ncnc2c1nc(Br)n2[C@@H]1O[C@@H]2COP(=O)(O)O[C@H]2[C@H]1O	1	-1	4	107*	117*	-2	98*	-2	106*
O=C(NC1CCSC1=O)C1CCCCC1 (stereo unspecified)	3	-1	2	1	0	/	/	/	/
CCOP1(=O)OCC2OC(n3cnc4c(N)ncnc43)C(O)C2O1 (stereo unspecified)	0	-1	2	91*	102*	3	65*	3	76*
COc1ccc(OC)c(C(=O)Nc2ccc3[nH]ccc3c2)c1	-6	0	-9	-1	-3	/	/	/	/
CN(C)c1ccc(C(=O)OCC(=O)Nc2ccc(S(N)(=O)=O)cc2)cc1	0	0	-10	48*	46*	58*	59*	58*	63*
